Several values for one entry are separate records, joined by “and”; a condition that tells them apart may be missing. Equal entries are not always repeated. Entries after “also recorded” stand apart in the source; their conditions may differ. Marks after values point to notes of the source that are not given here.
Key:
[1] = target: T1, cholesteryl ester transfer protein (CETP) activity (Homo sapiens, UniProt P11597); test: Serum CETP activity by fluorometric assay in healthy subjects; assay type: in vivo; settings: for CETP activity: Mean % change from baseline (90% CI) / CETP activity: Mean % change vs placebo (90 % CI): trough (predose) day 14
T1 sequence (P11597 18-493): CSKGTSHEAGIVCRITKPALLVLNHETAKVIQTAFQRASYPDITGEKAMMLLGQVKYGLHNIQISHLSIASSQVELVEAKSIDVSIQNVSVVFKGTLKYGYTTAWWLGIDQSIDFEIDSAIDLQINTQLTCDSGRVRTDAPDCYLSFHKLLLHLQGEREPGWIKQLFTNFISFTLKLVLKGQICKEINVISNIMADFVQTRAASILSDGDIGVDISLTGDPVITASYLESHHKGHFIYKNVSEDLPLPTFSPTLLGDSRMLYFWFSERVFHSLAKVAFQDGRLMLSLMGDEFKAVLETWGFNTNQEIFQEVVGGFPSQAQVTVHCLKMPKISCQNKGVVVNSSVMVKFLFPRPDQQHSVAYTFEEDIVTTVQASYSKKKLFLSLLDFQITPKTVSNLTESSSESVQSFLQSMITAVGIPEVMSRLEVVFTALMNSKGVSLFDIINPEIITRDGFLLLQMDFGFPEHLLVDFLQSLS
Method in brief: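 Serum was sampled at the pharmacokinetic time points, including pre-dose troughs, after once-daily oral dosing (10–600 mg) or placebo. CETP activity was measured by fluorometric assay and expressed as the maximum test-compound-inhibitable activity. Change from baseline was analysed with an Emax dose model (Hill coefficient 1, baseline covariate).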

[2] = system: HDL-C, LDL-C, total cholesterol, triglycerides; test: Lipid analyses; assay type: in vivo, human; settings: for HDL-C: Mean % change from baseline (90% CI) / HDL-C: Mean % change vs placebo (90 % CI) / LDL-C: Mean % change from baseline (90% CI) / LDL-C: Mean % change vs placebo (90 % CI) / Total cholesterol: Mean % change from baseline (90% CI) / Total cholesterol: Mean % change vs placebo (90 % CI) / Triglycerides: Mean % change from baseline (90% CI) / Triglycerides: Mean % change vs placebo (90 % CI): day 14
Method in brief: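 Placebo-controlled once-daily oral capsules (10–600 mg) with a low-fat meal for 14–15 days. Total cholesterol and triglycerides were measured by enzymatic methods. HDL-C was measured after dextran sulfate precipitation and centrifugation of LDL/VLDL. LDL-C was measured by a direct assay. Change from baseline was taken to Day 14 and to 2 weeks after the last dose. Emax models (Hill coefficient 1, baseline covariate) were used for HDL-C/LDL-C; linear models for total cholesterol and triglycerides.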

[3] = system: apolipoproteins (apo AI, apo AII, apo B, apo E); test: Apolipoprotein concentrations by immunoturbidimetric methods in healthy subjects; assay type: in vivo, human; settings: 10 mg/day, day 14
Method in brief: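 Healthy adults took placebo or test compound (10, 100, 300, 600 mg) as capsules once daily with a low-fat meal for 14–15 days. Apo AI, AII, B and E were measured by immunoturbidimetry on a Roche Modular analyser. Values are percent change from baseline to Day 14, including all randomized subjects given at least one dose.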

CETP activity: Mean % change from baseline (90% CI) ([1]; 10 mg/day): −14.60 (−22.33, −6.87) % | CETP activity: Mean % change vs placebo (90 % CI) ([1]; 10 mg/day): −16.08 (−23.23, −8.94) ^*** % | trough inhibition of CETP activity ([1]; 100 mg): 65% | CETP activity: Mean % change from baseline (90% CI) ([1]; 100 mg/day): −64.54 (−73.08, −56.00) % | CETP activity: Mean % change vs placebo (90 % CI) ([1]; 100 mg/day): −66.02 (−78.93, −53.11) ^*** % | trough inhibition of CETP activity ([1]; 300 mg): 84% | CETP activity: Mean % change from baseline (90% CI) ([1]; 300 mg/day): −84.26 (−91.34, −77.18) % | CETP activity: Mean % change vs placebo (90 % CI) ([1]; 300 mg/day): −85.74 (−97.43, −74.05) ^*** % | trough inhibition of CETP activity ([1]; 600 mg): 91% and 91.2% | inhibition of CETP activity compared with placebo ([1]; 600 mg, after multiple doses): 93% | CETP activity: Mean % change from baseline (90% CI) ([1]; 600 mg/day): −91.18 (−99.71, −82.66) % | CETP activity: Mean % change vs placebo (90 % CI) ([1]; 600 mg/day): −92.66 (−104.92, −80.41) ^*** %
SMILES: Cc1cc(C)c2c(c1)[C@@H](N(Cc1cc(C(F)(F)F)cc(C(F)(F)F)c1)c1nnn(C)n1)CCCN2C[C@H]1CC[C@H](C(=O)O)CC1 [evacetrapib]
CETP activity after 2-week (336 h) washout ([1]; each dose group): returned to levels at or near baseline; also recorded: returned to baseline levels | HDL-C: Mean % change from baseline (90% CI) ([2]; 10 mg/day): 11.69 (4.39, 18.99) % | HDL-C: Mean % change vs placebo (90 % CI) ([2]; 10 mg/day): 18.02 (9.76, 26.28) ^*** % | LDL-C: Mean % change from baseline (90% CI) ([2]; 10 mg/day): −11.94 (−18.31, −5.57) % | LDL-C: Mean % change vs placebo (90 % CI) ([2]; 10 mg/day): −13.59 (−21.83, −5.35) ^** % | Total cholesterol: Mean % change from baseline (90% CI) ([2]; 10 mg/day): −4.92 (−15.93, 6.10) % | Total cholesterol: Mean % change vs placebo (90 % CI) ([2]; 10 mg/day): −4.26 (−17.58, 9.06) % | Triglycerides: Mean % change from baseline (90% CI) ([2]; 10 mg/day): −12.92 (−26.89, 1.06) % | Triglycerides: Mean % change vs placebo (90 % CI) ([2]; 10 mg/day): 5.51 (−11.39, 22.40) % | HDL-C: Mean % change from baseline (90% CI) ([2]; 100 mg/day): 59.28 (51.54, 67.02) % | HDL-C: Mean % change vs placebo (90 % CI) ([2]; 100 mg/day): 65.61 (53.34, 77.88) ^*** % | LDL-C: Mean % change from baseline (90% CI) ([2]; 100 mg/day): −24.47 (−27.68, −21.26) % | LDL-C: Mean % change vs placebo (90 % CI) ([2]; 100 mg/day): −26.13 (−32.39, −19.86) ^*** % | Total cholesterol: Mean % change from baseline (90% CI) ([2]; 100 mg/day): 6.83 (−4.18, 17.85) % | Total cholesterol: Mean % change vs placebo (90 % CI) ([2]; 100 mg/day): 7.49 (−5.83, 20.81) % | Triglycerides: Mean % change from baseline (90% CI) ([2]; 100 mg/day): −3.75 (−17.73, 10.23) % | Triglycerides: Mean % change vs placebo (90 % CI) ([2]; 100 mg/day): 14.67 (−2.22, 31.57) % | HDL-C: Mean % change from baseline (90% CI) ([2]; 300 mg/day): 75.22 (68.87, 81.58) % | HDL-C: Mean % change vs placebo (90 % CI) ([2]; 300 mg/day): 81.56 (70.90, 92.22) ^*** % | LDL-C: Mean % change from baseline (90% CI) ([2]; 300 mg/day): −26.39 (−29.92, −22.85) % | LDL-C: Mean % change vs placebo (90 % CI) ([2]; 300 mg/day): −28.04 (−34.18, −21.90) ^*** % | Total cholesterol: Mean % change from baseline (90% CI) ([2]; 300 mg/day): 15.60 (3.53, 27.67) % | Total cholesterol: Mean % change vs placebo (90 % CI) ([2]; 300 mg/day): 16.25 (2.05, 30.46) % | Triglycerides: Mean % change from baseline (90% CI) ([2]; 300 mg/day): −2.10 (−17.41, 13.21) % | Triglycerides: Mean % change vs placebo (90 % CI) ([2]; 300 mg/day): 16.32 (−1.69, 34.34) % | decrease in LDL-C ([2]; 600 mg, Day 14, relative to placebo): 29% | HDL-C: Mean % change from baseline (90% CI) ([2]; 600 mg/day): 80.50 (73.05, 87.95) % | HDL-C: Mean % change vs placebo (90 % CI) ([2]; 600 mg/day): 87% and 86.83 (75.96, 97.71) ^*** % | LDL-C: Mean % change from baseline (90% CI) ([2]; 600 mg/day): −26.91 (−30.71, −23.11) % | LDL-C: Mean % change vs placebo (90 % CI) ([2]; 600 mg/day): −28.56 (−34.76, −22.37) ^*** % | Total cholesterol: Mean % change from baseline (90% CI) ([2]; 600 mg/day): 15.48 (7.85, 23.11) % | Total cholesterol: Mean % change vs placebo (90 % CI) ([2]; 600 mg/day): 16.13 (5.44, 26.82) ^* % | Triglycerides: Mean % change from baseline (90% CI) ([2]; 600 mg/day): −22.08 (−31.76, −12.40) % | Triglycerides: Mean % change vs placebo (90 % CI) ([2]; 600 mg/day): −3.66 (−17.22, 9.91) % | changes in triglycerides ([2]; 10–600 mg, Day 14): no statistically significant changes | HDL-C change (SD) from baseline to 2 weeks after the last dose ([2]; 600-mg dose group): 7.3% | LDL-C change (SD) from baseline to 2 weeks after the last dose ([2]; 600-mg dose group): −2.6% | HDL-C and LDL-C after 2-week washout ([2]; all dose groups): returned to levels at or near baseline | Apo AI: Mean % change from baseline (90% CI) [3]: 3.53 (−2.23, 9.30) %
